Screening data (PubChem)
CAL PDZ FP-1: blocks peptide binding to human CAL PDZ domain; 330,000 tested, 0.02% active; inhibition, % at 20 µM; Q9HD26; purified CAL PDZ, TMR-peptide fluorescence polarization, 1 h;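 active means highest replicate inhibition of at least 40%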;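 further: plate controls were DMSO neutral control wells for no effect and unlabeled competitor peptide control wells for full effect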
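Material: tagged CAL PDZ domain; buffer or medium: 25 mM sodium phosphate pH 7.4, 150 mM NaCl, TCEP, IgG, Thesit; compound dosing: single point, 20 µM; schedule: 1 h incubation at room temperature before polarization reading; measured by: FP readout, S and P plane fluorescence; read-out basis: percent inhibition from loss of millipolarization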
ARNT TACC3 PPI: disruptors of human ARNT/TACC3 interaction. Q9Y6A5. AlphaScreen His-ARNT PAS-B/GST-TACC3 binding, luminescence; TACC3 fragment carries E629A point mutation. inhibition, % at 9.99 µM. 390,000 tested, 0.66% active;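 active means mean inhibition of replicates at least 50% and at least half of replicates each reaching 50%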;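 further: 0% = complete ARNT plus TACC3 wells and 100% = ARNT alone without TACC3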
CAL PDZ FP-2: inhibitors of human CAL PDZ peptide binding; Q9HD26; purified CAL PDZ, TMR-peptide fluorescence polarization, 1 h; inhibition, % at 24.9 µM; 300,000 tested, 0.92% active; AID 602252;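 active means mean inhibition of at least 30% with at least half of replicates also reaching 30%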;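 further: 0% = DMSO neutral control and 100% = excess unlabeled competitor peptide PRC23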
CFTR F508del cor: CFTR F508del correction in bronchial cells. AID 720511. CFBE cells, YFP halide quenching; stimulated with forskolin plus potentiator P3; % fluorescence drop versus neutral controls. 350,000 tested, 0.36% active. activity (quench increase), % at 7.58 µM;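 active means mean added fluorescence quench of at least 8% versus neutral control, with both replicates also reaching 8%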;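 further: cells transiently co-express mutant CFTR-F508del with the halide-sensitive YFP; corrector assay measuring rescue of mutant channel to the surface after 24 h compound exposure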
PGC1a acetyl inh: modulators of PGC1a acetylation | AID 651687 | 350,000 tested, 0.17% active | U2OS PGC1a acetylation, AlphaScreen anti-acetyl-lysine; with virally co-expressed GCN5 acetyltransferase | inhibition, % at 15.6 µM;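 active means every replicate shows inhibition of at least 40%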;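 further: 0% = neutral control wells and 100% = positive control wells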
miR-122 sensor: miR-122 inhibition in Huh7 cells; Huh7 miR-122 Renilla luciferase sensor, 48 h; neutral wells = 0, positive control = 100; AID 602342; 340,000 tested, 0.3% active; activation (reporter increase), % at 12.5 µM;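 active means mean replicate activation score at least 90 and every replicate individually at or above 90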;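 further: higher luciferase means less miR-122 activity so hits act as miR-122 inhibitors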
Starred values were filed as active, the others as inactive; · = no result shown; [ ] = remark or other dose. This is a sample that favours compounds with a hit; in the whole collection about 1.7% have one here.

SMILES	CAL PDZ FP-1	ARNT TACC3 PPI	CAL PDZ FP-2	CFTR F508del cor	PGC1a acetyl inh	miR-122 sensor
CC(C)(C)c1nnc(N/N=C/c2ccccc2)n(N)c1=O	-1	21	-1	·	30	8
COCC(=O)Nc1ccc2c(c1)C(=O)N(C)C[C@@H](OC)[C@H](C)CN(CCC(F)(F)F)[C@@H](C)CO2	·	-3	·	-3	14	4[16.7 µM]
CCC1(CC)C(=O)NC(=S)N=C1N	-1	·	-1	-1	3	·
CO[C@H]1CN(C)C(=O)c2cc(NC(=O)c3cnccn3)ccc2OC[C@H](C)N(C)C[C@H]1C	·	6	·	-1	-3	1[16.7 µM]
Brc1ccc(N/N=C(/N=Nc2nn[nH]n2)c2ccccc2)cc1	0	45	7	-3	97*	·
COc1ccc(CC(=O)Nc2ccc(S(=O)(=O)Nc3cc(C)on3)cc2)cc1	-1	8	49*	·	-9	4
COCC#Cc1ccc2c(c1)O[C@@H](CN(C)Cc1ccccc1)[C@H](C)CN([C@H](C)CO)S2(=O)=O	·	27	·	0	0	-1[16.7 µM]
O=c1[nH]c(CN2CCN(c3ccc(O)cc3)CC2)nc2scc(-c3ccc(Cl)cc3)c12	0	-22	0	13*	·	·
COCCNC(=O)C[C@@H]1C[C@@H]2c3cc(NC(=O)C4CCOCC4)ccc3O[C@@H]2[C@H](CO)O1	·	-13	·	1	5	1[16.7 µM]
COc1ccccc1Oc1nc2c(c(=O)n(Cc3ccccc3F)c(=O)n2C)n1C	-2	4	75*	·	-5	1
COc1ccc(S(=O)(=O)Nc2ccc3c(c2)CC(=O)N([C@H](C)CO)C[C@H](C)[C@@H](CN(C)Cc2ccc(C(F)(F)F)cc2)O3)cc1	·	4	·	4	0	-16[16.7 µM]
CN(C)C(=O)CN1C(=O)C2CC=C(Cl)CC2C1=O (stereo not given)	0	-4	32*	·	-6	-4
CCCC#Cc1ccc2c(c1)O[C@H](CN(C)C(=O)C1CCC1)[C@H](C)CN([C@H](C)CO)S2(=O)=O	·	5	·	-7	-12	0[16.7 µM]
COc1ccc([C@H]2CC(=O)C=C(c3c(OC)cccc3OC)C2)cc1	0	0	-2	11*	·	·
C[C@H]1CN([C@@H](C)CO)C(=O)c2cc(NC(=O)Cn3cnnn3)ccc2O[C@H]1CN(C)C(=O)Nc1ccc(C(F)(F)F)cc1	·	-3	·	3	-9	-2[16.7 µM]
COCc1cc(=O)[nH]c(Nc2nc3ccccc3o2)n1	-2	60*	0	·	-8	12
Nc1nnc(CC(=O)N/N=C\c2cc([N+](=O)[O-])ccc2O)s1	-2	65*	-1	0	·	·
COc1ccc(CN2CC3(CCN(Cc4ccccn4)CC3)c3c(n(C)c4cc(OC)ccc34)[C@@H]2CO)cc1	·	·	·	-2	-8	·
Cc1ccc(S(=O)(=O)Nc2ccc3c(c2)nc(CCN2CCCCC2)n3C)cc1	1	3	-2	0	10	-23
O=C(Nc1ccccc1Oc1ccsc1C(=O)O)c1ccccc1	-3	9	39*	2	·	·
COc1ccc(Nc2nc3ccccc3n3cnnc23)cc1	-3	0	60*	·	-2	6
COc1ccccc1/C=C/C(=O)/C=C/c1ccccc1O	0	1	-2	-19	3	126*
CC1(C)Cc2c(sc3c2c(=N)n(Cc2ccco2)c(=O)n3Cc2ccc(F)cc2)CO1	-2	-1	-4	·	-12	-4
Cc1ccc(NC(=O)C(OC(=O)c2ccc(O)cc2)c2ccccc2)cc1Cl (stereo not given)	-2	·	-3	-1	·	2
CSc1nc(-c2ccc(C)cc2)[nH]c1S(=O)(=O)c1ccccc1	·	1	35*	·	-8	126*
SMILES	CAL PDZ FP-1	ARNT TACC3 PPI	CAL PDZ FP-2	CFTR F508del cor	PGC1a acetyl inh	miR-122 sensor
COc1ccc(OC)c(NS(=O)(=O)c2cccc3cccnc23)c1	0	10	-3	1	-8	80
COc1ccc(C=C(C#N)C(=O)c2ccccc2)cc1	·	·	·	-4	·	·
CC(=O)N(C)C[C@H]1Oc2cc(-c3ccccc3)ccc2S(=O)(=O)N([C@@H](C)CO)C[C@@H]1C	·	-14	·	·	-17	-1[16.7 µM]
C[C@@H]1CN([C@H](C)CO)C(=O)c2cc(NS(=O)(=O)c3ccc(F)cc3)ccc2O[C@@H]1CN(C)C	·	-14	·	-2	-1	-1[16.7 µM]
NC(=NCCc1ccc(Cl)cc1)NS(=O)(=O)c1ccc(F)cc1	-1	6	46*	·	·	·
C[C@H]1CN([C@@H](C)CO)C(=O)Cc2cc(NC(=O)CCN3CCOCC3)ccc2O[C@H]1CN(C)C(=O)NC1CCCCC1	·	-1	·	2	0	-2[16.7 µM]
CC12CCC3c4ccc(O)cc4CCC3C1CCC2=O (stereo not given)	0	-4	1	9.4*	-16	6
O=C(Nc1nccs1)c1ccc2ccccc2n1	-2	4	35*	0	·	1
CC(C)NC(=O)N(C)C[C@H]1Oc2c(NC(=O)NC3CCCCC3)cccc2C(=O)N([C@@H](C)CO)C[C@H]1C	·	1	·	0	0	4[16.7 µM]
CC1CCC(NC(=O)CCN2C(=O)C3CC=CCC3C2=O)CC1 (stereo not given)	0	-3	67*	-3	·	·
C=CCSc1nnc(-c2cc3c(-c4ccccc4)nn(C)c3s2)n1C	-8	48*	-9	·	2	-8
O=C1O[C@@H](c2ccccc2)[C@@H](c2ccccc2)N2[C@@H](c3ccc(OCCO)cc3)[C@]3(C(=O)Nc4ccc(C#CC5(O)CCCCCC5)cc43)[C@@H](C(=O)N3CCCCCCC3)[C@H]12	·	22	·	-3	6	·
Cc1ccccc1S(=O)(=O)N[C@@H]1CC[C@@H](CCn2cc(Cc3ccccc3)nn2)O[C@H]1CO	·	-5	·	0	61*	·
COc1cc(NCCCCCCCN)c2ncccc2c1	1	17	-1	·	·	-10
CSc1ccc(S(=O)(=O)NCc2ccc(Cl)cc2Cl)cc1	-1	-2	·	·	-20	39
Cc1cc(C)c(C)c(S(=O)(=O)NC2CCN(Cc3ccccc3)CC2)c1C	0	8	·	3	·	216*
CCOC(=O)Cc1nc2ccccc2n(CC#N)c1=O	0	-6	76*	1	·	5
N#Cc1cccc(-c2ccc(C3[C@@H]4CN(S(=O)(=O)c5ccccc5)C[C@H]3N4)cc2)c1 (stereo not given in full)	·	·	·	-1	1	·
O=C(O)CCS(=O)(=O)c1cccc2cccnc12	-1	-1	2	·	-6	-4
